Data on 36 molecules can be found in ChEMBL document CHEMBL1145607, “Design, synthesis and evaluation of 2-phenyl-1H-benzo[d]imidazole-4,7-diones as vascular smooth muscle cell proliferation inhibitors” (Bioorg Med Chem Lett, 2008).

Calls of active or inactive are those of the source. No cut-off for these calls is given here.

A short description of assay [1]: Antiproliferative activity against PDGF-induced rat aortic VSMC by colorimetric assay. Type of assay: functional, tissue-based. The following applies: Aorta. The method in brief: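 Rat aortic SMCs stimulated with PDGF; inhibition of proliferation read by a colorimetric assay; IC50 values determined by comparison to mycophenolic acid as standard agent.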
The subject of assay [2] is VSMC. As to the kind of experiment: Effect on pRb protein expression in rat aortic VSMC at 1 ug/ml after 48 hrs by Western blot. Type of assay: functional, tissue-based. The following applies: Aorta. The method in brief:
(§1)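 Total cell lysates from cultured SMCs treated with 1 µg/mL for 48 h; PCNA, cyclin A, cyclin D1, pRb (also cdk 2) probed by Western blot.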

The target of assay [3] is RAC-alpha serine/threonine-protein kinase (Rattus norvegicus) (UniProt P47196). The experiment in a line: Inhibition of Akt phosphorylation in rat aortic VSMC at 1 ug/ml after 1 hr. Type of assay: tissue-based. The following applies: Aorta. The gist of the method: (§2)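 Cultured SMCs exposed to test agent for 1 h; phosphorylated ERK and phosphorylated Akt examined by Western blot.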
Sequence of RAC-alpha serine/threonine-protein kinase (Rattus norvegicus) (P47196 whole entry): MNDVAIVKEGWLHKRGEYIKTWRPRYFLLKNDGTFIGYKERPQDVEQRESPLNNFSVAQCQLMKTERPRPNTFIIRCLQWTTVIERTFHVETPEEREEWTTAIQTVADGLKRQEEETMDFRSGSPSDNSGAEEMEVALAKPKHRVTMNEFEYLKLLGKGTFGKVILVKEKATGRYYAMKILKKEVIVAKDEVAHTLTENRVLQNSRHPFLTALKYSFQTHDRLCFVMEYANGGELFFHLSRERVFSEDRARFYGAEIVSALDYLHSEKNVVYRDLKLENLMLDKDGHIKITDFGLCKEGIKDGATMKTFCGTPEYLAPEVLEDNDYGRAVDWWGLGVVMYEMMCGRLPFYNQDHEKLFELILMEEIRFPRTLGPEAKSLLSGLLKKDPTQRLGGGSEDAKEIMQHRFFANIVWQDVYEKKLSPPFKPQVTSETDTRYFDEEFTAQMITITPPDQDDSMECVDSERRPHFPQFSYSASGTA

Assay [4] is described as follows: Down-regulation of cyclin A protein expression in rat aortic VSMC at 1 ug/ml after 48 hrs by Western blot. Type of assay: functional, tissue-based. The following applies: Aorta. The method in brief:
as §1

Assay [5] has as its system VSMC. As to the kind of experiment: Antiproliferative activity against PDGF-induced rat aortic VSMC assessed as cell density at 1 ug/ml after 48 hrs by phase-contrast microscope. Type of assay: functional, cell-based. The gist of the method: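 Cultured rat aortic SMCs exposed to 1 µg/mL test agent or DMSO vehicle alone for 48 h; cell density judged by observation and photography under a phase-contrast microscope.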

The species entered for another assay is Rattus norvegicus. As to the kind of experiment: Inhibition of ERK phosphorylation in rat aortic VSMC at 1 ug/ml after 1 hr. It is filed as tissue-based. The following applies: Aorta. The method in brief: as §2
The subject of assay [6] is VSMC. As to the kind of experiment: Effect on cyclin D1 protein expression in rat aortic VSMC at 1 ug/ml after 48 hrs by Western blot. It is filed as functional, tissue-based. The following applies: Aorta. The method in brief: as §1
(In general: In western blotting, separated proteins are transferred to a membrane and probed.)

A short description of assay [7]: Down-regulation of PCNA protein expression in rat aortic VSMC at 1 ug/ml after 48 hrs by Western blot. Type of assay: functional, tissue-based. The following applies: Aorta. The gist of the method: as §1
Assay [8] can be described thus: Cell cycle arrest in rat aortic VSMC assessed as DNA accumulation at G0/G1 phase at 1 ug/ml after 48 hrs relative to control. Type of assay: functional, cell-based. The method in brief:
(§3)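 Cultured SMCs treated with 1 µg/mL for 48 h alongside a vehicle-treated control; DNA content per cell-cycle phase analysed by flow cytometry.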

The nature of assay [9]: Cell cycle arrest in rat aortic VSMC assessed as DNA accumulation at S phase at 1 ug/ml after 48 hrs relative to control. It is filed as functional, cell-based. The gist of the method:
as §3

A short description of assay [10]: Cell cycle arrest in rat aortic VSMC assessed as DNA accumulation at G2/M phase at 1 ug/ml after 48 hrs relative to control. It is filed as functional, cell-based. The method in brief: as §3

One may read the IC50 as the concentration that gives 50% inhibition. Read a low IC50 as greater potency in that assay. In turn, `CCOc1ccc(NC2=C(Cl)C(=O)c3nc(-c4ccccc4)[nH]c3C2=O)cc1` registered an IC50 in assay [1] of 50 µM. This lies in the double-digit micromolar range.
On the same count and under the same terms, to `COc1ccc(NC2=C(Cl)C(=O)c3nc(-c4ccccc4)[nH]c3C2=O)cc1` belongs 2 µM; to `O=C1C(Cl)=C(Nc2ccc(Cl)cc2)C(=O)c2[nH]c(-c3cccnc3)nc21`, 20 µM; to `O=C1C(Cl)=C(Nc2ccc(OC(F)(F)F)cc2)C(=O)c2[nH]c(-c3ccccc3)nc21`, 1.5 µM.
For the molecule `O=C1C(Cl)=C(Sc2ccc(Br)cc2)C(=O)c2[nH]c(-c3ccccc3)nc21`, the midpoint of inhibition in assay [1], the IC50, lay at 1.5 µM.
Same read-out and setting: to `O=C1C(Cl)=C(Nc2ccc(Cl)cc2)C(=O)c2[nH]c(-c3ccccc3)nc21` belongs 5.3 µM; to `COc1ccc(NC2=C(Cl)C(=O)c3nc(-c4cccnc4)[nH]c3C2=O)cc1`, 42 µM; to `O=C1C(Cl)=C(Sc2ccccc2)C(=O)c2[nH]c(-c3ccccc3)nc21`, 1.5 µM.
`Cc1cccc(SC2=C(Cl)C(=O)c3nc(-c4ccccc4)[nH]c3C2=O)c1`: the IC50 in assay [1] is 2 µM.
In [1], `O=C1C(Cl)=C(Nc2ccc(Br)cc2)C(=O)c2[nH]c(-c3ccccn3)nc21` came in with a half-maximal inhibitory concentration (IC50) of 6.5 µM.
In assay [1], `Cc1ccc(NC2=C(Cl)C(=O)c3nc(-c4ccccc4)[nH]c3C2=O)cc1` displayed a half-inhibitory concentration (IC50) of 3 µM.
Consider `Cc1ccc(SC2=C(Cl)C(=O)c3nc(-c4ccccc4)[nH]c3C2=O)cc1`, for which, in assay [1], the IC50 was found to be 1 µM.
On the same count and under the same terms, to `O=C1C(Cl)=C(Nc2ccccc2)C(=O)c2[nH]c(-c3ccccc3)nc21` belongs 4 µM; to `O=C1C(Cl)=C(Nc2ccc(C(F)(F)F)cc2)C(=O)c2[nH]c(-c3ccccn3)nc21`, 1 µM.
Take `COc1ccc(SC2=C(Cl)C(=O)c3nc(-c4ccccc4)[nH]c3C2=O)cc1`: the IC50 in [1] was 1 µM. In addition, the outcome (with VSMC [2]; in assay [3]; in assay [4]; with VSMC [5]; in the assay filed under Rattus norvegicus; in the assay on VSMC [6]) was Active. Also, the outcome in assay [7] was Active. Besides, the Activity in assay [8] was found to be 59.6%; in [9], 22.4%; in assay [10], 8%.
`CCc1ccc(SC2=C(Cl)C(=O)c3nc(-c4ccccn4)[nH]c3C2=O)cc1` registered a concentration for half-maximal inhibition (IC50) in assay [1] of 7 µM.
Molecule `O=C1C(Cl)=C(Nc2ccc(F)cc2)C(=O)c2[nH]c(-c3ccccn3)nc21` had an IC50 in assay [1] of 9.4 µM.
Still for that read-out and setting: to `O=C1C(Cl)=C(Nc2ccc(Cl)cc2)C(=O)c2[nH]c(-c3ccccn3)nc21` belongs 12.1 µM.
Same read-out and setting: to `O=C1C(Cl)=C(Nc2ccc(Cl)cc2)C(=O)c2[nH]c(-c3ccncc3)nc21` belongs 25 µM; to `COc1c(C)c2c(c(O)c1C/C=C(\C)CCC(=O)O)C(=O)OC2` [MYCOPHENOLIC ACID], 1 µM; to `COc1ccc(NC2=C(Cl)C(=O)c3nc(-c4ccccn4)[nH]c3C2=O)cc1`, 20 µM.
The molecule `O=C1C(Cl)=C(Sc2ccc(Br)cc2)C(=O)c2[nH]c(-c3ccccn3)nc21` came in with an IC50 in assay [1] of 12 µM.
Same read-out and setting: to `Cc1ccc(SC2=C(Cl)C(=O)c3nc(-c4ccccn4)[nH]c3C2=O)cc1` belongs 2.5 µM.
In turn, `O=C1C(Cl)=C(Nc2ccc(Br)cc2)C(=O)c2[nH]c(-c3cccnc3)nc21` registered an IC50 in assay [1] of 50 µM. Compared with the last molecule, the IC50 is about 20-fold higher.
The same measure, in the same setting: in the case of `COc1ccc(NC2=C(Cl)C(=O)c3nc(-c4ccncc4)[nH]c3C2=O)cc1` it was 50 µM; in that of `O=C1C(Cl)=C(Nc2ccc(F)cc2)C(=O)c2[nH]c(-c3cccnc3)nc21`, 21 µM.
Same read-out and setting: in the case of `O=C1C(Cl)=C(Nc2ccc(C(F)(F)F)cc2)C(=O)c2[nH]c(-c3ccccc3)nc21` it was 9.4 µM; in that of `COc1ccc(SC2=C(Cl)C(=O)c3nc(-c4ccccn4)[nH]c3C2=O)cc1`, 4.2 µM; in that of `O=C1C(Cl)=C(Sc2ccc(O)cc2)C(=O)c2[nH]c(-c3ccccc3)nc21`, 2 µM.
For the molecule `CCc1ccc(NC2=C(Cl)C(=O)c3nc(-c4ccccc4)[nH]c3C2=O)cc1`, in [1], the IC50 turned out to be 10.7 µM.
In assay [1], `Cc1ccc(NC2=C(Cl)C(=O)c3nc(-c4ccccn4)[nH]c3C2=O)cc1` registered an IC50 of 50 µM.
`Cc1ccc(NC2=C(Cl)C(=O)c3nc(-c4ccccc4)[nH]c3C2=O)cc1C` yielded an IC50 in [1] of 3 µM.
The same measure, in the same setting: in the case of `O=C1C(Cl)=C(Sc2ccc(Cl)cc2)C(=O)c2[nH]c(-c3ccccn3)nc21` it was 4 µM.
`O=C1C(Cl)=C(Nc2ccc(F)cc2)C(=O)c2[nH]c(-c3ccncc3)nc21` returned an IC50 in assay [1] of 50 µM.
Still for that read-out and setting: in the case of `O=C1C(Cl)=C(Nc2ccc(Br)cc2)C(=O)c2[nH]c(-c3ccncc3)nc21` it was 100 µM.
On to `O=C1C(Cl)=C(Nc2ccc(OC(F)(F)F)cc2)C(=O)c2[nH]c(-c3ccccn3)nc21`, for which the IC50 in assay [1] came out at 20 µM.
